From ChEMBL document CHEMBL1122155, “Synthesis and biological evaluation of novel pyrimidine nucleoside analogues of 1,4-oxathiane, 1,4-dithiane, and 1,4-dioxane” (1982)
Values joined by “and” are separate entries in the source; they are usually repeats but may differ in a detail not shown here. Equal entries are not always repeated.

How the values were obtained:
MDAY-D2 = assay: In vitro antitumor activity (tumor cell growth inhibition) against MDAY-D2 cells; assay type: functional, Mus musculus
In short: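 MDAY-D2 cells in Alpha MEM with 10% fetal calf serum, penicillin and streptomycin. Seeded at 10^3–10^4 cells/mL. Next day, compound dissolved in Me2SO and diluted in medium was added (final 0.5% Me2SO), with duplicate wells per concentration. Coulter counts after 5–6 days, before controls reached maximal density. ID50 was read from log-log plots of concentration vs cell number, with controls as 100%.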

L1210 [1] = assay: In vitro antitumor activity against mouse […] leukemia L1210 cells; assay type: functional
In short: (§1)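 L1210 and K-562 cells grown in RPMI 1640 with 10% fetal calf serum plus penicillin/streptomycin. Suspensions of 10^3–10^4 cells/mL were plated, and compound (Me2SO stock diluted in medium) was added the following day. Final Me2SO was 0.5%, with two wells per concentration. Cells were counted by Coulter counter at 5–6 days. ID50 was taken from log-log concentration vs cell number plots, with untreated controls as 100%.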

K562 [2] = assay: In vitro antitumor activity against human erythroleukemia K-562 cells; assay type: functional; in short: as §1
K562 [3] = assay: In vitro antitumor activity (tumor cell growth inhibition) against human erythroleukemia K-562 cells; assay type: functional; in short: as §1
K562 [4] = assay: In vitro antitumor activity (tumor cell growth inhibition) against human erythroleukemia K-562; assay type: functional; in short: as §1
L1210 [5] = assay: In vitro antitumor activity (tumor cell growth inhibition) against mouse […] leukemia L1210; assay type: functional; in short: as §1
L1210 [6] = assay: In vitro antitumor activity against mouse […] leukemia L1210; assay type: functional
In short: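 L1210 cells in RPMI 1640 with 10% fetal calf serum and penicillin/streptomycin were seeded at 10^3-10^4 cells/mL. Compounds were dissolved in Me2SO, diluted in medium, and added the next day (final 0.5% Me2SO, matching controls), in duplicate wells. After 5-6 days, before controls peaked, cells were Coulter-counted. ID50 was read from log-log concentration vs cell-number plots, with controls as 100%.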

Row | Compound | ID50 (MDAY-D2) [µM] | ID50 (L1210 [1]) | ID50 (K562 [2]) | other results
1 | O=c1[nH]c(=O)n(C2COCCS2)cc1F (stereo not drawn) | 4600 | > 1060 µM | >1.06 mM l-1 and >1.05 mM l-1 | 
2 | O=c1ccn(C2CSCCS2)c(=O)[nH]1 (stereo not drawn) |  | 240 µM | > 1050 µM | 
3 | O=c1[nH]c(=O)n(C2COCCO2)cc1F (stereo not drawn) | > 1000 | > 970 µM | >1.09 mM l-1 and >0.97 mM l-1 | 
4 | O=c1[nH]c(=O)n(C2CSCCS2)cc1F (stereo not drawn) | 500 | 0.65 mM l-1 and 0.23 mM l-1 | > 1020 µM | 
5 | O=c1[nH]c(=O)n(C2COCC[S+]2[O-])cc1F (stereo not drawn) |  |  | > 1010 µM | ID50 (K562 [3]): > 990 µM
6 | O=c1[nH]c(=O)n(C2CSCCO2)cc1F (stereo not drawn) | 1400 | > 1010 µM | >1 mM l-1 and 0.46 mM l-1 | 
7 | O=c1[nH]c(=O)n(C2=COCCS2)cc1F |  |  |  | ID50 (K562 [4]): 380 µM; ID50 (L1210 [5]): 20 µM
8 | Cc1cn(C2CSCCS2)c(=O)[nH]c1=O (stereo not drawn) |  | 0.23 mM l-1 and 0.21 mM l-1 | 670 µM | 
9 | O=c1[nH]cc(F)c(=O)[nH]1 [FLUOROURACIL] | 0.2 |  | 0.0023 mM l-1 and 0.0046 mM l-1 | 
10 | O=c1[nH]c(=O)n(C2CCCO2)cc1F (stereo not drawn) [TEGAFUR] |  |  |  | ID50 (L1210 [6]): 8.4 µM
